The subject of data set [1] is Mycobacterium tuberculosis. In words: Antimycobacterial activity against Mycobacterium tuberculosis H37Rv by agar dilution method. The format is functional. Put shortly: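 Agar dilution on Middlebrook 7H11 agar supplemented with OADC, following the NCCLS approach, using log-phase M. tuberculosis cultures. Run in triplicate. MIC was taken as the lowest concentration giving complete inhibition of growth.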

Another data set concerns HepG2. In words: Cytotoxicity against human HepG2 cells at 20 to 25 uM after 48 hrs by MTT assay. The settings on record: hepg2, 48 h. It is filed as cell-based. Put shortly:
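HepG2 cells were seeded at 2500/well and grown 24 h, then exposed to compound for 48 h. MTT (20 µL of a 5 mg/mL stock) was added for 2.5 h at 37 °C, and OD was read at 570 nm. Results are reported as % inhibition at a single concentration.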

Data set [2] is described as follows: Plasma clearance in Wistar rat at 10 mg/kg, iv administered as single bolus dose. Also on record: dose 10 mg/kg, route intravenous. It is filed as ADME, organism-based. The essentials: (§1)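 Male Wistar rats given a single iv bolus of 10 mg/kg in 20% propylene glycol, 10% cremophor ELP and 20% N-methylpyrrolidone in normal saline. Plasma was assayed by reverse-phase HPLC with PDA detection. Parameters came from plasma concentration–time data by non-compartmental analysis.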

For data set [3], the system named is Rattus norvegicus. In words: (§2) AUC (0 to t) in Wistar rat at 50 mg/kg, po administered as single dose. It is filed as ADME, organism-based, Plasma. Also on record: dose 50 mg/kg, route oral. The settings on record: in vivo. Put shortly: (§3)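 Male Wistar rats got a single oral dose of 50 mg/kg as a suspension in 0.25% sodium CMC with Tween 80. Plasma was measured by reverse-phase HPLC with PDA detection and analysed non-compartmentally. AUC covered 10 h. Bioavailability was derived against a separate 10 mg/kg iv bolus dose in the same vehicle system as the iv study.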

The test system of data set [4] is Rattus norvegicus. In words: (§4) AUC (0 to t) in Wistar rat at 10 mg/kg, iv administered as single bolus dose. Set-up: dose 10 mg/kg, route intravenous. The settings on record: in vivo. The format is ADME, organism-based, Plasma. The essentials: as §1
Data set [5] is described as follows: Tmax in Wistar rat at 50 mg/kg, po administered as single dose. Set-up: dose 50 mg/kg, route oral. The format is ADME, organism-based. The settings on record: in vivo. Put shortly:
as §3

The nature of data set [6]: Elimination rate constant in Wistar rat at 10 mg/kg, iv administered as single bolus dose. The format is ADME, organism-based. Set-up: dose 10 mg/kg, route intravenous. The following applies: in vivo. The essentials:
as §1

Data set [7] can be described thus: Cmax in Wistar rat at 10 mg/kg, iv administered as single bolus dose. The format is ADME, organism-based. Also on record: dose 10 mg/kg, route intravenous. The settings on record: in vivo. The essentials: as §1
Data set [8] is described as follows: Cmax in Wistar rat at 50 mg/kg, po administered as single dose. It is filed as ADME, organism-based. Set-up: dose 50 mg/kg, route oral. The settings on record: in vivo. Put shortly: as §3
A short description of data set [9]: Volume of distribution in Wistar rat at 10 mg/kg, iv administered as single bolus dose. It is filed as ADME, organism-based. The following applies: in vivo. Set-up: dose 10 mg/kg, route intravenous. The essentials: as §1
The subject of data set [10] is Rattus norvegicus. In words: (§5) Oral bioavailability in Wistar rat at 50 mg/kg administered as single dose. The format is ADME, organism-based. The settings on record: in vivo. The essentials: as §3
Data set [11] is described as follows: as §2. Also on record: dose 50 mg/kg, route oral. The settings on record: Wistar, plasma. The format is ADME, organism-based, Plasma. The essentials: as §3
Data set [12] deals with Mycobacterium tuberculosis. In words: Ratio of INH MIC to compound MIC for Mycobacterium tuberculosis H37Rv by agar dilution method. It is filed as functional.
The nature of data set [13]: as §4. It is filed as ADME, organism-based, Plasma. Also on record: dose 10 mg/kg, route intravenous. The settings on record: Wistar, plasma. The essentials:
as §1

Data set [14] in a line: Half life in Wistar rat at 10 mg/kg, iv administered as single bolus dose. The settings on record: in vivo. It is filed as ADME, organism-based. Also on record: dose 10 mg/kg, route intravenous. Put shortly:
as §1

Data set [15] in a line: as §5. It is filed as ADME, organism-based. The settings on record: Wistar, in vivo. Put shortly: as §3

On to `O=C(NNCc1ccccc1)c1ccncc1`, for which the MIC in [1] turned out to be 0.2 µg/mL.
With `O=C(NN1C(=O)CCSC1c1cccc(O)c1)c1ccncc1` (stereo not drawn), 9.49 µM was the least that counted as inhibitory in data set [1] (MIC). The same molecule showed an Activity in the data set on HepG2 of 8.2%.
`O=C(NN1C(=O)CCSC1c1ccccc1F)c1ccncc1` (stereo not drawn): the MIC in data set [1] was found to be 0.6 µM. The molecule further came in with an Activity in the data set with HepG2 of 18.6%.
Taken in the same sequence, the figures for `O=C(NN1C(=O)CCSC1c1ccccc1[N+](=O)[O-])c1ccncc1` (stereo not drawn) were 2.12 µM and 28.8%.
As to `O=C(NN1C(=O)CCSC1c1ccccc1OCc1ccccc1)c1ccncc1` (stereo not drawn), in data set [1], the MIC is 0.24 µM. In the data set on HepG2, this molecule registered an Activity of 10.6%.
In turn, `O=C(NN=C1CCCCC1)c1ccncc1` came in with an MIC in [1] of 0.0004 µM.
`CC(C)c1ccc(C2SCCC(=O)N2NC(=O)c2ccncc2)cc1` (stereo not drawn) yielded an MIC in data set [1] of 2.14 µM. This molecule registered an Activity in the data set with HepG2 of 19%.
On to `Cc1c(CN2CCN(c3cccc(C(F)(F)F)c3)CC2)cc(-c2ccccc2)n1NC(=O)c1ccncc1` [SUDOTERB], for which the MIC in data set [1] was 0.25 µg/mL.
Regarding `O=C(NN1C(=O)CCSC1c1ccccc1O)c1ccncc1` (stereo not drawn), 19 µM was the least that counted as inhibitory in [1] (MIC). Moreover, the Activity in the data set on HepG2 amounted to 8.6%.
Taken in the same sequence, the figures for `COc1cc(C2SCCC(=O)N2NC(=O)c2ccncc2)ccc1O` (stereo not drawn) were 8.7 µM and 16.11%.
In data set [1], `O=C(NN1C(=O)CCSC1c1ccc([N+](=O)[O-])cc1)c1ccncc1` (stereo not drawn) yielded an MIC of 1.11 µM. In addition, the Activity in the data set with HepG2 was found to be 32%.
With `O=C(NN1C(=O)CCSC1c1ccccc1C(F)(F)F)c1ccncc1` (stereo not drawn), the MIC in data set [1] stood at 0.52 µM. This molecule registered an Activity in the data set with HepG2 of 24.2%.
Taken in the same sequence, the figures for `O=C(NN1C(=O)CCSC1c1ccc(O)cc1)c1ccncc1` (stereo not drawn) were 18.9 µM and 10.7%.
`COc1ccc(C2SCCC(=O)N2NC(=O)c2ccncc2)cc1` (stereo not drawn) had an MIC in data set [1] of 4.54 µM. The Activity in the data set with HepG2 came to 12.6%.
For `O=C(NN1C(=O)CCSC1c1cccc(OCc2ccccc2)c1)c1ccncc1` (stereo not drawn), the MIC in data set [1] was 0.24 µM. In the data set with HepG2, this molecule returned an Activity of 12.6%.
Regarding `NNC(=O)c1ccncc1` [ISONIAZID], in [2], the clearance worked out at 0.21 mL/min/kg. For the same molecule, the AUCt in the data set on Rattus norvegicus [3] amounted to 197090 ng·h/mL; with Rattus norvegicus [4], 684000 ng·h/mL. The MIC in data set [1] was found to be 0.36 µM. The molecule also gave an Activity with HepG2 of 10%. Also, the Tmax in data set [5] was 2 h. This molecule had a k el in data set [6] of 6.67e-05 s⁻¹. Moreover, the values for the Cmax in data set [7] and in data set [8] were 298000 ng/mL and 52300 ng/mL, respectively. For the same molecule, the Vd in data set [9] was 0.026 L. The molecule also displayed a F with Rattus norvegicus [10] of 17.36%.
Consider `O=C(NN1C(=O)CCSC1c1ccccc1Br)c1ccncc1` (stereo not drawn), for which, in data set [1], 0.25 µM was the least that counted as inhibitory (MIC). This molecule registered an Activity in the data set with HepG2 of 22.2%.
In the case of `CC1(C)CC(=O)C2=C(C1)N(NC(=O)c1ccncc1)C1=C(C(=O)CC(C)(C)C1)C2c1ccccc1OCc1ccccc1`, in data set [1], the MIC amounted to 0.17 µM.
`O=C(NN1C(=O)CCSC1c1cccc(F)c1)c1ccncc1` (stereo not drawn) showed an MIC in data set [1] of 0.6 µM. The Activity with HepG2 came out at 16.4%.
For `O=C(NN1C(=O)CCSC1c1ccc(F)cc1)c1ccncc1` (stereo not drawn), the MIC in [1] turned out to be 0.3 µM. This molecule had an Activity in the data set on HepG2 of 18.6%.
For `COc1cc(C2SCCC(=O)N2NC(=O)c2ccncc2)cc(OC)c1OC` (stereo not drawn), the minimal inhibitory concentration (MIC) in data set [1] is 7.76 µM. This molecule gave an Activity in the data set on HepG2 of 8.6%.
Consider `O=C(NN1C(=O)CCSC1c1ccc(C(F)(F)F)cc1)c1ccncc1` (stereo not drawn), for which 0.13 µM was the least that counted as inhibitory in data set [1] (MIC). The molecule further gave an Activity with HepG2 of 20.6%.
As for `Cc1ccc(C2SCCC(=O)N2NC(=O)c2ccncc2)cc1` (stereo not drawn), in data set [1], the MIC came out at 9.56 µM. In the data set with HepG2, this molecule had an Activity of 12.4%.
Taken in the same sequence, the figures for `Cc1cccc(C2SCCC(=O)N2NC(=O)c2ccncc2)c1` (stereo not drawn) were 9.56 µM and 8.6%.
For `O=C(NN1C(=O)CCSC1c1ccc(OCc2ccccc2)cc1)c1ccncc1` (stereo not drawn), the clearance in [2] amounted to 22.5 mL/min/kg. The AUC(0-t) in data set [11] was found to be 5870 ng·h/mL; in [13], 7500 ng·h/mL. Also, the Ratio in [12] turned out to be 3. Besides, the MIC in [1] was 0.12 µM. Also, the Activity with HepG2 was found to be 8.8%. Besides, the Tmax in data set [5] was found to be 3 h. In addition, in data set [6], the k el is 0.000172 s⁻¹. Also, the Cmax in [7] turned out to be 5290 ng/mL; in data set [8], 1310 ng/mL. The same molecule showed a half-life in data set [14] of 1.14 h. The molecule also showed a volume of distribution (Vd) in data set [9] of 1.99 L. In addition, the bioavailability in [15] stood at 16.7%.
In data set [1], `COc1ccccc1C1SCCC(=O)N1NC(=O)c1ccncc1` (stereo not drawn) returned an MIC of 9.08 µM. This molecule also had an Activity in the data set on HepG2 of 15.2%.
As to `C/C(=N\NC(=O)c1ccncc1)c1ccc(NC(=S)Nc2ccc(F)cc2)cc1`, in [1], the MIC is 0.45 µM.
`Cc1ccccc1C1SCCC(=O)N1NC(=O)c1ccncc1` (stereo not drawn): in [1], the MIC stood at 9.56 µM. The molecule further had an Activity with HepG2 of 12.6%.
`O=C(c1ccncc1)N1N=CCC1(O)C(F)(F)F` (stereo not drawn) registered an MIC in data set [1] of 0.77 µM.
The molecule `O=C(NN1C(=O)CCSC1c1ccccc1Cl)c1ccncc1` (stereo not drawn) gave an MIC in data set [1] of 1.15 µM. The same molecule had an Activity in the data set on HepG2 of 20.6%.
The matching figures for `O=C(NN1C(=O)CCSC1c1cccc(C(F)(F)F)c1)c1ccncc1` (stereo not drawn): 0.52 µM and 26.4%.
Regarding `CN(C)c1ccc(C2SCCC(=O)N2NC(=O)c2ccncc2)cc1` (stereo not drawn), the MIC in [1] was 8.78 µM. The molecule also gave an Activity with HepG2 of 4.6%.
With `COc1cccc(C2SCCC(=O)N2NC(=O)c2ccncc2)c1` (stereo not drawn), in data set [1], the lowest concentration to inhibit growth (MIC) was 9.08 µM. The molecule also registered an Activity in the data set with HepG2 of 10.4%.
The molecule `O=C(NN1C(=O)CCSC1c1ccccc1)c1ccncc1` (stereo not drawn) yielded an MIC in data set [1] of 9.9 µM. The Activity in the data set with HepG2 was determined as 10.6%.
Take `C/C(=N/NC(=O)c1ccncc1)c1cccc(CN2CCNCC2)c1O`: the MIC in data set [1] was determined as 0.56 µM.
In data set [1], `O=C(NN1C(=O)CCSC1Cc1ccco1)c1ccncc1` (stereo not drawn) came in with an MIC of 41.2 µM. Moreover, the Activity in the data set on HepG2 was 18.6%.
In [1], `O=C(NN1C(=O)CCSC1c1ccc(Br)cc1)c1ccncc1` (stereo not drawn) displayed a minimal inhibitory concentration (MIC) of 0.5 µM. In addition, the Activity in the data set with HepG2 is 18.4%.
For the molecule `O=C(NN1C(=O)CCSC1c1ccc(Cl)cc1)c1ccncc1` (stereo not drawn), in data set [1], 0.575 µM was the least that counted as inhibitory (MIC). Moreover, the Activity in the data set with HepG2 came to 26.8%.
Regarding `O=C(NN1C(=O)CCSC1Cc1ccc([N+](=O)[O-])o1)c1ccncc1` (stereo not drawn), the MIC in data set [1] was 4.48 µM. In the data set on HepG2, the Activity was 38.6%.
Take `O=C(NN1C(=O)CCSC1c1cccc([N+](=O)[O-])c1)c1ccncc1` (stereo not drawn): the MIC in data set [1] was found to be 0.56 µM. Also, the Activity in the data set on HepG2 is 28.6%.

Source of the values: ChEMBL document CHEMBL2021787 (Bioorg Med Chem Lett, 2012).
